Experimental data: PMC11533052 (Nanoscale Advances, 2024)

What was measured:
4T1 tumor-bearing mice [1] = assay: In vivo anti-tumor research in 4T1 tumor-bearing mice; set-up: species or system BALB/c mice
Method in brief: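 Female BALB/c mice (6 weeks, 16–18 g) received 4T1 cells (1 × 10^7 cells per mL, 100 μL) s.c. into the right forelimb axilla. At about 100 mm3 tumor volume, mice were randomised (n = 5) to saline, free drug, or drug-loaded hydrogel (1 mg mL-1 drug : 20 mg mL-1 peptide). Dosing was s.c. near the tumor at 100 μL/20 g, giving […], on day 1. Weight and tumor volume were recorded. Tumors and organs were taken at day 7, formalin-fixed, H&E and TUNEL stained.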

4T1 tumor-bearing mice [2] = assay: In vivo biological distribution analysis; set-up: species or system BALB/c mice; details: DiR 1 mg kg^−1 s.c. near the tumor, n = 3
Method in brief: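 4T1 tumor-bearing mice (tumor about 200 mm3) were randomised (n = 3) to free near-infrared dye DiR at 1 mg kg-1 or hydrogel-loaded DiR at the equivalent dose, injected s.c. near the tumor at 100 μL/20 g. Anaesthetised mice were imaged live at 1, 6, 12, 24, 48 and 96 h (λex 748 nm, λem 780 nm). At 96 h, mice were euthanised and organs collected.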

Row | SMILES | tumor growth inhibition (4T1 tumor-bearing mice [1]; 7 days, versus NS group, n = 5) | body weight of mice at start (4T1 tumor-bearing mice [1]; day 1, s.c. near the tumor, DOX 1 mg mL^−1, 100 μL/20 g, n = 5) | histology of major organs (H&E) (4T1 tumor-bearing mice [1]; heart, liver, spleen, lung, kidney after 7 days of treatment) | body weight of mice at end (4T1 tumor-bearing mice [1]; within 7 days, s.c. near the tumor, DOX 1 mg mL^−1, 100 μL/20 g, n = 5) | ex vivo fluorescence distribution in tumor and organs (4T1 tumor-bearing mice [2]; 96 hours after administration) | in vivo fluorescence over time (4T1 tumor-bearing mice [2]; live imaging 1–96 hours)
1 | COc1cccc2c1C(=O)c1c(O)c3c(c(O)c1C2=O)C[C@@](O)(C(=O)CO)C[C@@H]3O[C@H]1C[C@H](N)[C@H](O)[C@H](C)O1 [DOX, doxorubicin] | significant tumor growth inhibition | 18.8 g | significant necrosis of heart and liver cells | 16.9 g | – | –
2 | CCCCCCCCCCCCCCCCCCN1/C(=C/C=C/C=C/C=C/C2=[N+](CCCCCCCCCCCCCCCCCC)c3ccccc3C2(C)C)C(C)(C)c2ccccc21.[I-] [DiR] | – | – | – | – | widespread fluorescence distribution | rapidly decreased over time
